Laboratory results: ChEMBL document CHEMBL4414574, “Structure-Based Discovery and Development of a Series of Potent and Selective Bromodomain and Extra-Terminal Protein Inhibitors” (J Med Chem, 2019)
Calls of active or inactive are those of the source. The calls are words filed in the database; no cut-off is given here.

Columns and labels:
[1] = target: Cytochrome P450 2C19 (Homo sapiens, UniProt P33261); test: Time-dependent inhibition of CYP2C19 in human liver microsomes at 10 uM using mephenytoin as substrate preincubated up to 30 mins followed by NADPH generating system addition and measured after 10 mins; type: ADME
Procedure, shortened: (§1)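 Human liver microsomes 0.2 mg/mL, 100 mM phosphate pH 7.4, 10 μM test compound, preincubated 0, 5, 10 and 30 min at 37 °C; then NADPH plus probe cocktail (5 μM midazolam, 50 μM testosterone, 5 μM dextromethorphan, 10 μM diclofenac, 50 μM phenacetin, 50 μM S-(+)-mephenytoin) added; 10 min reaction; kobs in units of 10^-4/min.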

[2] = target: T1, Bromodomain-containing protein 4 (Homo sapiens, UniProt O60885); test: Displacement of 5-FITC labelled (+)-JQ1 from His6-tagged human BRD4 bromodomain 1 expressed in Escherichia coli BL21(DE3) )-codon plus-RIL cells incubated for 4 hrs in dark condition by fluorescence anisotropy binding assay
[3] = target: Cytochrome P450 2D6 (Homo sapiens, UniProt P10635); test: Time-dependent inhibition of CYP2D6 in human liver microsomes at 10 uM using dextromethorphan as substrate preincubated up to 30 mins followed by NADPH generating system addition and measured after 10 mins; type: ADME; procedure, shortened: as §1
[4] = target: Histone acetyltransferase p300 (Homo sapiens) (UniProt Q09472); test: Inhibition of EP300 (unknown origin) at 1 uM
Procedure, shortened: (§2)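 Bromodomain binding panel (32 bromodomains) screened at 1 μM; primary binding read-out reported as percent of control, lower values meaning stronger binding.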

[5] = target: CYP2C19 (Homo sapiens, UniProt P33261); test: Reversible inhibition of CYP2C19 in human liver microsomes at 10 uM using mephenytoin as substrate preincubated for 5 mins followed by NADPH generating system addition and measured after 20 mins relative to control; type: ADME; conditions: probe mephenytoin
Procedure, shortened: (§3)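 Human liver microsomes 0.2 mg/mL, 100 mM phosphate pH 7.4, 10 μM test compound, probe cocktail (10 μM midazolam, 100 μM testosterone, 10 μM dextromethorphan, 20 μM diclofenac, 100 μM phenacetin, 100 μM mephenytoin); organic solvent <1%; 5 min preincubation at 37 °C, started with NADPH-generating system, 20 min reaction; metabolite formation expressed relative to PBS control.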

[6] = target: CYP3A4 (Homo sapiens, UniProt P08684); test: Reversible inhibition of CYP3A4 in human liver microsomes at 10 uM using midazolam or testosterone as substrate preincubated for 5 mins followed by NADPH addition and measured after 20 mins relative to control; type: ADME; conditions: probe midazolam or testosterone; procedure, shortened: as §3
[7] = Half life in ICR mouse at 3 mg/kg, po administered via gavage measured after 0.25 to 24 hrs by UPLC/MS analysis; type: ADME, organism-based; conditions: in vivo
Procedure, shortened: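 Male ICR mice dosed orally; vehicle 1% DMSO/0.5% HPMC. Plasma pharmacokinetic parameters, including T1/2, were determined after the single oral dose.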

[8] = Intrinsic clearance in mouse liver microsomes at 1 uM preincubated for 5 mins followed by NADPH addition and measured after 5 to 30 mins by LC/MS/MS analysis; type: ADME, Microsome; conditions: read-out: CLH
Procedure, shortened: (§4)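 Liver microsomes (0.5 mg/mL) preincubated 5 min at 37 °C with 1 μM compound in 0.1 M phosphate buffer pH 7.4 containing 1 mM EDTA and 5 mM MgCl2; started with 1 mM NADPH; sampled at 0, 5, 10 and 30 min; quenched with cold acetonitrile; parent remaining quantified by LC/MS/MS.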

[9] = target: T1, Bromodomain-containing protein 4; test: Inhibition of BRD4 bromodomain 1 (unknown origin)
Procedure, shortened: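 BRD4 BD1 (His6-tagged, E. coli BL21(DE3)-expressed, Ni-NTA purified) at 10 nM with 5 nM FITC-labelled (+)-JQ1 tracer; 50 mM HEPES pH 7.4, 150 mM NaCl, 0.5 mM CHAPS, DMSO 2‰ final; graded inhibitor; 4 h dark equilibration at room temperature; fluorescence anisotropy read (ex 485/em 530 nm). IC50 from two independent experiments in duplicate, mean ± SEM.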

[10] = Solubility of the compound at pH 2 to 7; type: physicochemical; conditions: buffer
[11] = AUC (0 to infinity) in ICR mouse at 3 mg/kg, po administered via gavage measured after 0.25 to 24 hrs by UPLC/MS analysis; type: ADME, organism-based; parameters: dose 3 mg/kg, time infinity, route oral; conditions: in vivo
Procedure, shortened: (§5)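 Male ICR mice were dosed orally in 1% DMSO/0.5% HPMC vehicle. Plasma (and brain, where stated) concentrations gave Tmax, Cmax, T1/2, AUC0-t and AUC0-inf.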

[12] = system: MM1.S; test: Antiproliferative activity against human MM1S cells after 72 hrs by CCK8 or SRB assay; type: functional, cell-based
Procedure, shortened: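 IC50 against MM.1S cell proliferation was taken as the mean of three independent experiments, each run in triplicate, reported with SEM.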

[13] = system: MM1.S; test: Antitumor activity against human MM1S cells xenografted in SCID mouse assessed as tumor growth at 20 mg/kg, po administered daily relative to control; type: functional
[14] = target: Cytochrome P450 3A4 (Homo sapiens, UniProt P08684); test: Time-dependent inhibition of CYP3A4 in human liver microsomes at 10 uM using midazolam or testosterone as substrate preincubated up to 30 mins followed by NADPH generating system addition and measured after 10 mins; type: ADME; procedure, shortened: as §1
[15] = target: Cytochrome P450 2C9 (Homo sapiens, UniProt P11712); test: Time-dependent inhibition of CYP2C9 in human liver microsomes at 10 uM using diclofenac as substrate preincubated up to 30 mins followed by NADPH generating system addition and measured after 10 mins; type: ADME; procedure, shortened: as §1
[16] = target: Bromodomain-containing protein 2 (Homo sapiens) (UniProt P25440); test: Inhibition of BRD2 bromodomain 1 (unknown origin)
[17] = target: Bromodomain-containing protein 2 (Homo sapiens) (UniProt P25440); test: Inhibition of BRD2 bromodomain 2 (unknown origin); procedure, shortened: as §2
[18] = target: T1, Bromodomain-containing protein 4; test: Inhibition of BRD4 bromodomain 2 (unknown origin)
[19] = AUC (0 to t) in ICR mouse at 3 mg/kg, po administered via gavage measured after 0.25 to 24 hrs by UPLC/MS analysis; type: ADME, organism-based; parameters: time upper 24 hr, time lower 0.25 hr, dose 3 mg/kg, route oral; conditions: in vivo; procedure, shortened: as §5
[20] = Half life in mouse liver microsomes at 1 uM preincubated for 5 mins followed by NADPH addition and measured after 5 to 30 mins by LC/MS/MS analysis; type: ADME, Microsome; conditions: mouse liver microsomes
[21] = Intrinsic clearance in human liver microsomes at 1 uM preincubated for 5 mins followed by NADPH addition and measured after 5 to 30 mins by LC/MS/MS analysis; type: ADME, Microsome; conditions: read-out: CLH; procedure, shortened: as §4
[22] = Tmax in ICR mouse at 3 mg/kg, po administered via gavage measured after 0.25 to 24 hrs by UPLC/MS analysis; type: ADME, organism-based; conditions: in vivo
Procedure, shortened: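 Male ICR mice dosed orally (3, 10 or 100 mg/kg, per line) in 1% DMSO/0.5% HPMC vehicle; plasma drug levels measured.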

[23] = Solubility of the compound in water; type: physicochemical; conditions: buffer
[24] = Cmax in ICR mouse at 3 mg/kg, po administered via gavage measured after 0.25 to 24 hrs by UPLC/MS analysis; type: ADME, organism-based; parameters: dose 3 mg/kg, route oral; conditions: in vivo
Procedure, shortened: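 Male ICR mice dosed orally in 1% DMSO/0.5% HPMC vehicle; plasma or brain drug levels used to derive Tmax, Cmax, AUC0-t, AUC0-inf and T1/2.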

[25] = Half life in human liver microsomes at 1 uM preincubated for 5 mins followed by NADPH addition and measured after 5 to 30 mins by LC/MS/MS analysis; type: ADME, Microsome
[26] = target: CYP2C9 (Homo sapiens, UniProt P11712); test: Reversible inhibition of CYP2C9 in human liver microsomes at 10 uM using diclofenac as substrate preincubated for 5 mins followed by NADPH generating system addition and measured after 20 mins relative to control; type: ADME; conditions: probe diclofenac; procedure, shortened: as §3
[27] = target: T2, Cytochrome P450 1A2 (Homo sapiens, UniProt P05177); test: Time-dependent inhibition of CYP1A2 in human liver microsomes at 10 uM using phenacetin as substrate preincubated up to 30 mins followed by NADPH generating system addition and measured after 10 mins; type: ADME; procedure, shortened: as §1
T2 sequence (P05177 whole entry): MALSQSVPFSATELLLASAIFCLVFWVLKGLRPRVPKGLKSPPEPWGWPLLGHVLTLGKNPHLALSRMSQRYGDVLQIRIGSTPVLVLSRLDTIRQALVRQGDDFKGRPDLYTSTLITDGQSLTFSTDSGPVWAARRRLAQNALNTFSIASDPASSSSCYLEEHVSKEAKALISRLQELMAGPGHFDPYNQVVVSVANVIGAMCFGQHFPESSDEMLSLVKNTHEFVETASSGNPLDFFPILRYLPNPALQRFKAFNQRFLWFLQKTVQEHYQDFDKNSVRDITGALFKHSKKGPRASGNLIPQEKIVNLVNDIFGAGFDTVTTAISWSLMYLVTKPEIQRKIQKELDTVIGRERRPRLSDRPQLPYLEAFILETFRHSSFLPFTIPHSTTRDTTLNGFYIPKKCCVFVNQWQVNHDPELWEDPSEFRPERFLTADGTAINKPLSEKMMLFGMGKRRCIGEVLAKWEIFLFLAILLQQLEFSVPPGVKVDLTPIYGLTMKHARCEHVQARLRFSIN

Bromodomain-containing protein 2 (Homo sapiens), sequence (P25440 whole entry, looked up): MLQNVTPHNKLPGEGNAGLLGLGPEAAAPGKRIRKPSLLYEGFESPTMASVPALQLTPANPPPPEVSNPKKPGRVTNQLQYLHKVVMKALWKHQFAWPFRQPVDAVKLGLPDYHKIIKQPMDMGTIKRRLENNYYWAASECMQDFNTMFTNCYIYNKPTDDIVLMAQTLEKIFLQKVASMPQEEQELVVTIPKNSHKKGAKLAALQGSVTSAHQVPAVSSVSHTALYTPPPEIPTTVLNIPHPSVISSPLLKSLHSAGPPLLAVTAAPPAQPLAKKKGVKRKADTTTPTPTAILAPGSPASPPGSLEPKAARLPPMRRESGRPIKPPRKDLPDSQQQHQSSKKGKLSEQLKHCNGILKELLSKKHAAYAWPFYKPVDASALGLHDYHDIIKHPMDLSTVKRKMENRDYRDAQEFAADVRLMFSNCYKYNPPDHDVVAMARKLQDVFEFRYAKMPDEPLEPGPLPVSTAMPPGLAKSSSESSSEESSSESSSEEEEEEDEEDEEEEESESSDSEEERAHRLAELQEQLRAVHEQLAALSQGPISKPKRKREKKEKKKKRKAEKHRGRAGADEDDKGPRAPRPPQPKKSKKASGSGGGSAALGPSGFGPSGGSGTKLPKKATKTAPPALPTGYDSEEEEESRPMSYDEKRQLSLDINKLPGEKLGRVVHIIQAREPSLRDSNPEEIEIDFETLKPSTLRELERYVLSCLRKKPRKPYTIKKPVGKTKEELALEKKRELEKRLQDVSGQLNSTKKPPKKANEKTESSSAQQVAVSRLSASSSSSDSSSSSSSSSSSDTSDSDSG
Cytochrome P450 3A4, sequence (P08684 whole entry): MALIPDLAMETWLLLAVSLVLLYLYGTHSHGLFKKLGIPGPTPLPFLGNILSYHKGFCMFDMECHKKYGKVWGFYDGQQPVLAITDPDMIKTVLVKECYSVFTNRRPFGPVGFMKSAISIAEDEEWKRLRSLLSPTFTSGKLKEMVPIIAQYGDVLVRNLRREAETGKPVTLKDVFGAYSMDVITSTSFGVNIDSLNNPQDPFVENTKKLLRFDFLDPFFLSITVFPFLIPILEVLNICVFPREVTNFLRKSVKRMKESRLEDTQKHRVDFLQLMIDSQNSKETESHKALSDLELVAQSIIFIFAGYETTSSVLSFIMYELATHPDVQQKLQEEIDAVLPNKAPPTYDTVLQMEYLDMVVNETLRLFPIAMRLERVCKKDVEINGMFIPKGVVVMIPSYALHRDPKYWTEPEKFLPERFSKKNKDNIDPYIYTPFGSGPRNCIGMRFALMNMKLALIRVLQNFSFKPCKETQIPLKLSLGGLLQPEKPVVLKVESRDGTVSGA
CYP3A4, sequence (P08684 whole entry): as above
Cytochrome P450 2C9, sequence (P11712 whole entry): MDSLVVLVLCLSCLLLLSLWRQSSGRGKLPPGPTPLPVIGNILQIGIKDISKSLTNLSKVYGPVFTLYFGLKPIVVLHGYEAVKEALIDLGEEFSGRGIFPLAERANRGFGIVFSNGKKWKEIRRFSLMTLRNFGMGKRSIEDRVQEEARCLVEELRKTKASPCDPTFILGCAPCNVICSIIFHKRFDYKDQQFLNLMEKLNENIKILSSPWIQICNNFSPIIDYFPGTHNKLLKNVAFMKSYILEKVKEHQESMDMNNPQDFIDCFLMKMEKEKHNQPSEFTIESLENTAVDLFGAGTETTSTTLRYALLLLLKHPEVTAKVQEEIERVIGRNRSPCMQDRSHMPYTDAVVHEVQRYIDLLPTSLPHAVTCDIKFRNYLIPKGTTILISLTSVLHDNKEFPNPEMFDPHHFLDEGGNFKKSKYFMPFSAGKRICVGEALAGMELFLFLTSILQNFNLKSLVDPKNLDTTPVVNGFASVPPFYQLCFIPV
CYP2C9, sequence (P11712 whole entry): as above
Histone acetyltransferase p300 (Homo sapiens), sequence (Q09472 whole entry): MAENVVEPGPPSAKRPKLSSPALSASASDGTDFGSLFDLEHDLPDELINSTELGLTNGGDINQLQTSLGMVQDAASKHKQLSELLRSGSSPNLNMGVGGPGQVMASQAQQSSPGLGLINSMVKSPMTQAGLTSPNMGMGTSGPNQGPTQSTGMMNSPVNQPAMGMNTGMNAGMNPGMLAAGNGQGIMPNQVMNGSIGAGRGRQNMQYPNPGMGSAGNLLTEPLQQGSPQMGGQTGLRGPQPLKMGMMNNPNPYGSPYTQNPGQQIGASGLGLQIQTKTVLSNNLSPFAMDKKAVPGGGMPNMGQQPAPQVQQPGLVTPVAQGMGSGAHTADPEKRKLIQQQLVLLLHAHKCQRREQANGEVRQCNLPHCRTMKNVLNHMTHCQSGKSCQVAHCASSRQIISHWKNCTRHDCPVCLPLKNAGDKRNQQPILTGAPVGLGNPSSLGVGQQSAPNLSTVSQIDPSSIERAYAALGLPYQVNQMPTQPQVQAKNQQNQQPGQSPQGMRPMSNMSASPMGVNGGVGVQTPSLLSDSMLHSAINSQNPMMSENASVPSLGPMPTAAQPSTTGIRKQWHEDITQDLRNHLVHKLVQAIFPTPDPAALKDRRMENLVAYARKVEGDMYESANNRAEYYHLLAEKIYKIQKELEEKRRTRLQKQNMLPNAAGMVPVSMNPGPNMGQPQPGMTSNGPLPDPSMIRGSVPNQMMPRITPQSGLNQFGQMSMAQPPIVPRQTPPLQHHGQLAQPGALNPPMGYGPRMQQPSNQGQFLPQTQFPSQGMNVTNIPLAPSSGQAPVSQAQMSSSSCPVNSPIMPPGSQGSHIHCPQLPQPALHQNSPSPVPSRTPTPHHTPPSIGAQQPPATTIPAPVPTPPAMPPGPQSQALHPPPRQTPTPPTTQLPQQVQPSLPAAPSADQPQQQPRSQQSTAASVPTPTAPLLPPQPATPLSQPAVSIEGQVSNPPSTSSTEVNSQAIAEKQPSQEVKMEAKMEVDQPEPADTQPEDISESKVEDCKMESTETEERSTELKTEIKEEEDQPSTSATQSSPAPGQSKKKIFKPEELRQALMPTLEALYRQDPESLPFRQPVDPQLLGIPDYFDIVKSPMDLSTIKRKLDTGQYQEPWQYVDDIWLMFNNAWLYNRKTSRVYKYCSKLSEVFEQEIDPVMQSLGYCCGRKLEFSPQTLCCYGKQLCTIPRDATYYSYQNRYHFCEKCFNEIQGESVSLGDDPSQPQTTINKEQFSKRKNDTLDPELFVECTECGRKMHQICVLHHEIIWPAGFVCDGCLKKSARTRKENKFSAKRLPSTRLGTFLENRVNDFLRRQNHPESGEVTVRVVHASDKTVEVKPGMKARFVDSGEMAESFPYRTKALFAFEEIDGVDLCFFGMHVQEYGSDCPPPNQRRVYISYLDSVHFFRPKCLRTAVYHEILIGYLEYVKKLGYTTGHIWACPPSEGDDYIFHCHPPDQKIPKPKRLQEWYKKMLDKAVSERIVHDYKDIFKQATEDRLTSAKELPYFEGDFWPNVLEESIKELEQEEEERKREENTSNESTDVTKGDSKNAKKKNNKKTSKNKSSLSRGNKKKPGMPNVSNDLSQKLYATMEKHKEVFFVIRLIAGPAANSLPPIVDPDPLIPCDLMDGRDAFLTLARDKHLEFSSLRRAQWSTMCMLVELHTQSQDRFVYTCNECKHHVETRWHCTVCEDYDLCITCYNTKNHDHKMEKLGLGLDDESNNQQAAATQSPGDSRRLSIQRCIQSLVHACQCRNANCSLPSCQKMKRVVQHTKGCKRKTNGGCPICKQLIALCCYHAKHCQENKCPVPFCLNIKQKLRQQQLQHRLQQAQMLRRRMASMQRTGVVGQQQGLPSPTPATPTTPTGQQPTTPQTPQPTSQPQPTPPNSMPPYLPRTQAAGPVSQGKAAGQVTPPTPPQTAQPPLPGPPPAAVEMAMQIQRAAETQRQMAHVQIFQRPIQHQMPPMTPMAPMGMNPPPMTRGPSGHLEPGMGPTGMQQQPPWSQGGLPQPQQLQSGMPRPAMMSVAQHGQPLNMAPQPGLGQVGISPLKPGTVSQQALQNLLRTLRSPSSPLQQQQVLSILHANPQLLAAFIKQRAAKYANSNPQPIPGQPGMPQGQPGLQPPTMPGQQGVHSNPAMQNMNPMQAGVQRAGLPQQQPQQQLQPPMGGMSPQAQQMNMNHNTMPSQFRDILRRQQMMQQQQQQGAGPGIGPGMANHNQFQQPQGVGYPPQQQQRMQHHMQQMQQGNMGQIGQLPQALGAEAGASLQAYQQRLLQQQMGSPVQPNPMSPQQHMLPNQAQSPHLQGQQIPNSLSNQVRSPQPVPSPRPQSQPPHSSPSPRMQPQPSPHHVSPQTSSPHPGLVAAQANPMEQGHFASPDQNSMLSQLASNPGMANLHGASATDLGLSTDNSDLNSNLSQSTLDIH

TDI [1]: Not Active | IC50 [2]: 5.7 nM | TDI [3]: Not Active | inhibition [4]: inactive | inhibition at 20 min, 10 µM [5]: 41% | inhibition at 20 min, 10 µM [6]: 3% | half-life [7]: 42 min | microsomal CLint at 1 µM [8]: 460 µL/min/mg | inhibition [9]: Active | solubility [10]: Insoluble | AUC(0-inf) [11]: 244 ng·h/mL | IC50 [12]: 3.3 nM | TDI [14]: Not Active | TDI [15]: Not Active | inhibition activity call (active/inactive) [16]: Active | inhibition [17]: Active | inhibition [18]: Active | AUC(0-t) [19]: 243 ng·h/mL | half-life at 1 µM [20]: 3 min | microsomal CLint at 1 µM [21]: 44 µL/min/mg | Tmax [22]: 18 min | solubility [23]: Insoluble | Cmax [24]: 265 ng/mL | half-life at 1 µM [25]: 31.5 min | inhibition at 20 min, 10 µM [26]: 10% | TDI [27]: Not Active
SMILES: Cc1ccc(-n2c(C)nnc2-c2ccc3c(c2)N(C2CC2)C(C)C(=O)N3C)cc1 (configuration not stated)
T/C [13]: 67.4%
